ChEMBL document CHEMBL2311514, “Further exploration of M₁ allosteric agonists: subtle structural changes abolish M₁ allosteric agonism and result in pan-mAChR orthosteric antagonism” (Bioorg Med Chem Lett, 2013)
Where a chain is given by its changes, count along the chain named. Active and inactive are the calls of the source. No cut-off for these calls is given here.

Legend:
[1] = target: T1, Muscarinic acetylcholine receptor M4 (Rattus norvegicus, UniProt P08485); assay: (§1) Antagonist activity at rat muscarinic M4 receptor expressed in CHO cells assessed as inhibition of Ach-induced calcium response; format: functional, cell-based
T1 sequence (P08485 whole entry): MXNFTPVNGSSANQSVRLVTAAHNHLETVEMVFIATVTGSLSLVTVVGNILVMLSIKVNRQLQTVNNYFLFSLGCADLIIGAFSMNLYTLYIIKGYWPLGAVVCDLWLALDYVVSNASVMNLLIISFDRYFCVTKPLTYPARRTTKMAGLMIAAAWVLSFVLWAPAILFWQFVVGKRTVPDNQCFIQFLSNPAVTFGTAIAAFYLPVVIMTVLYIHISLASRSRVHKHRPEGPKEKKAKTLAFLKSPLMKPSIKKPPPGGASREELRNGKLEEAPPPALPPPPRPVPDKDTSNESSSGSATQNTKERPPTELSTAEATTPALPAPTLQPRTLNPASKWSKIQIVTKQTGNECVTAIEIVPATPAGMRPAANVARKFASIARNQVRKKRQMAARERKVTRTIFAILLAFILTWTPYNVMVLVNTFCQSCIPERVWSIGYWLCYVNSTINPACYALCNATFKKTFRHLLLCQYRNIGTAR

[2] = target: T2, Muscarinic acetylcholine receptor M1 (Rattus norvegicus, UniProt P08482); assay: (§2) Antagonist activity at rat muscarinic M1 receptor expressed in CHO cells assessed as inhibition of Ach-induced calcium response; format: functional, cell-based
T2 sequence (P08482 whole entry): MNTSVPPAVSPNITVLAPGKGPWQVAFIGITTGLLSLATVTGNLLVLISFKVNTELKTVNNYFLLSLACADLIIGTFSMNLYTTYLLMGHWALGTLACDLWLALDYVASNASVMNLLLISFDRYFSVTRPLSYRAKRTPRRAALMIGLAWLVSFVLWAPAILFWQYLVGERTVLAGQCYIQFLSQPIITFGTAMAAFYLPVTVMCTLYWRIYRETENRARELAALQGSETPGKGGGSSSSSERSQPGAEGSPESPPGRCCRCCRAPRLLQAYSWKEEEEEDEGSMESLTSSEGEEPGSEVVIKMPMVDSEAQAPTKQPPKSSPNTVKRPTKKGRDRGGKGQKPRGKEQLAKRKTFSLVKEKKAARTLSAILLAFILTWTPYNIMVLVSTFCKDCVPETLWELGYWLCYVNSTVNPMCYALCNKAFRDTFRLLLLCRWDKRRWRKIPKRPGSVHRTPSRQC

[3] = target: T3, Muscarinic acetylcholine receptor M1 (Rattus norvegicus) (UniProt P08482); assay: as §2; format: functional, cell-based
T3 sequence (whole entry): T2 sequence (P08482 whole entry)

[4] = target: T4, Muscarinic acetylcholine receptor M5 (Rattus norvegicus, UniProt P08911); assay: (§3) Antagonist activity at rat muscarinic M5 receptor expressed in CHO cells assessed as inhibition of Ach-induced calcium response; format: functional, cell-based
T4 sequence (P08911 whole entry): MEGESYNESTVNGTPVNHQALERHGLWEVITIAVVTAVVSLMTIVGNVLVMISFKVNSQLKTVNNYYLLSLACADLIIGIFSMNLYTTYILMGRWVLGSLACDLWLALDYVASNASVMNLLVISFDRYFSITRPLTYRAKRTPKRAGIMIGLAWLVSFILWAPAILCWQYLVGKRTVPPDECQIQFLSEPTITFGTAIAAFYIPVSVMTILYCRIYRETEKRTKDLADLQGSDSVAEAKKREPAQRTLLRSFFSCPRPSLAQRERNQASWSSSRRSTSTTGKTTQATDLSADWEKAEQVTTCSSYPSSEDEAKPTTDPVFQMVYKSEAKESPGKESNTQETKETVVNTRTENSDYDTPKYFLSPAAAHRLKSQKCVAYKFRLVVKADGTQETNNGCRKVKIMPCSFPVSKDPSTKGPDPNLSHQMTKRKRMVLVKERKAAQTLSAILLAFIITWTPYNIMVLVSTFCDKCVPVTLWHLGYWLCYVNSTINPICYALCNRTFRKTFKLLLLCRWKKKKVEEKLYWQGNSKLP

[5] = target: T5, Muscarinic acetylcholine receptor M3 (Rattus norvegicus, UniProt P08483); assay: (§4) Antagonist activity at rat muscarinic M3 receptor expressed in CHO cells assessed as inhibition of Ach-induced calcium response; format: functional, cell-based
T5 sequence (P08483 whole entry): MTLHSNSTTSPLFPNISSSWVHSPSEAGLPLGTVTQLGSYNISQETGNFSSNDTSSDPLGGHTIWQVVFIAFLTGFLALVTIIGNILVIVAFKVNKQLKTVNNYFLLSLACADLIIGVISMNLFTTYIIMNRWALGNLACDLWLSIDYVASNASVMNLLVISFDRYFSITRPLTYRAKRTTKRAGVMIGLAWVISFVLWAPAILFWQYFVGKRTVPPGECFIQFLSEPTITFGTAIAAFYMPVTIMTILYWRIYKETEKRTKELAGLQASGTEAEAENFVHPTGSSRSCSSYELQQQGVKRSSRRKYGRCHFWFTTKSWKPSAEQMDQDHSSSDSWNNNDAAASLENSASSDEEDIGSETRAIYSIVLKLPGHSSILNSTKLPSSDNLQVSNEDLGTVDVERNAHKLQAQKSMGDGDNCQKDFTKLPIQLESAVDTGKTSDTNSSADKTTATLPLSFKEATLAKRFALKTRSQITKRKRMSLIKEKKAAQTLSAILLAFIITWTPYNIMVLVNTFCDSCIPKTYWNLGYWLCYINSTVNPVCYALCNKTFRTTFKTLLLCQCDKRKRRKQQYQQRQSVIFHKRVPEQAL

[6] = target: T3, Muscarinic acetylcholine receptor M1 (Rattus norvegicus); assay: (§5) Partial agonist activity at rat muscarinic M1 receptor expressed in CHO cells calcium response; format: functional, cell-based
Outline: (§6)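 Run in agonist mode as concentration-response curves on rat M1–M5 receptors. EC50 and pEC50 were taken from the curves. Efficacy was expressed as a percentage of the maximal acetylcholine response.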

[7] = target: T6, Muscarinic acetylcholine receptor M2 (Rattus norvegicus, UniProt P10980); assay: (§7) Antagonist activity at rat muscarinic M2 receptor expressed in CHO cells assessed as inhibition of Ach-induced calcium response; format: functional, cell-based
T6 sequence (P10980 whole entry): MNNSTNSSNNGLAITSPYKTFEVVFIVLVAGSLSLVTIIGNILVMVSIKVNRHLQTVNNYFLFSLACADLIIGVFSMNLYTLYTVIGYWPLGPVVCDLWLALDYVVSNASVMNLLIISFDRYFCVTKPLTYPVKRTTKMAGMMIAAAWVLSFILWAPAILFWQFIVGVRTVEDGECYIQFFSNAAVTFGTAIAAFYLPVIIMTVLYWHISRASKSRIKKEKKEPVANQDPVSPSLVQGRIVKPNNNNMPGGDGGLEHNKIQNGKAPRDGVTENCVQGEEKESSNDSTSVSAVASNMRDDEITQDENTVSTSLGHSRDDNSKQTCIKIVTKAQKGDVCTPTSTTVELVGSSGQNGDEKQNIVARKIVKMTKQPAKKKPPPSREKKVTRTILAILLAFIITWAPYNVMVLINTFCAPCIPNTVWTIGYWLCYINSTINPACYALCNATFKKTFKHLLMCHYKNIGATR

[8] = target: T7, Muscarinic acetylcholine receptor M5 (Homo sapiens) (UniProt P08912); assay: (§8) Antagonist activity at human muscarinic M5 receptor expressed in CHO cells assessed as inhibition of Ach-induced calcium response; format: functional, cell-based
T7 sequence (whole entry): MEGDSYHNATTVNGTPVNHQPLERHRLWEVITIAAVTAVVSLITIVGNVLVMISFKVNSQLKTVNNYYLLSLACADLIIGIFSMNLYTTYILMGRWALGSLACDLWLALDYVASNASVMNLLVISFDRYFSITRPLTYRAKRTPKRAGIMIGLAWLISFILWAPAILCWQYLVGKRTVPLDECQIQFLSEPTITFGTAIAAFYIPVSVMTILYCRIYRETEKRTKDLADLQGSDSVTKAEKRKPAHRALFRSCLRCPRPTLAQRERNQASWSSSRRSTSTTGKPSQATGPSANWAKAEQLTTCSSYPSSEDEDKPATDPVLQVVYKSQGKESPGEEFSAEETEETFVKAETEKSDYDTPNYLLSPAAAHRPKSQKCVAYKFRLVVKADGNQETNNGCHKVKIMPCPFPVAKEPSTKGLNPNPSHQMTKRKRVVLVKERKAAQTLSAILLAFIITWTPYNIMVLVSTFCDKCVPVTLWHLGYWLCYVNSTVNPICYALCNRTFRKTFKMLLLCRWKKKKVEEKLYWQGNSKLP

[9] = target: T2, Muscarinic acetylcholine receptor M1; assay: Displacement of [3H]NMS from rat muscarinic M1 receptor expressed in CHO cells after 3 hrs; format: cell-based
[10] = target: T8, Muscarinic acetylcholine receptor M1 (Homo sapiens) (UniProt P11229); assay: Antagonist activity at human muscarinic M1 receptor expressed in CHO cells assessed as inhibition of acetylcholine-induced calcium response; format: functional, cell-based
T8 sequence (whole entry): T2 sequence (P08482 whole entry) with V5A, S254T, S309P, K320R, G337A, V413I

[11] = target: T9, Muscarinic acetylcholine receptor M2 (Homo sapiens) (UniProt P08172); assay: (§9) Antagonist activity at human muscarinic M2 receptor expressed in CHO cells assessed as inhibition of Ach-induced calcium response; format: functional, cell-based
T9 sequence (whole entry): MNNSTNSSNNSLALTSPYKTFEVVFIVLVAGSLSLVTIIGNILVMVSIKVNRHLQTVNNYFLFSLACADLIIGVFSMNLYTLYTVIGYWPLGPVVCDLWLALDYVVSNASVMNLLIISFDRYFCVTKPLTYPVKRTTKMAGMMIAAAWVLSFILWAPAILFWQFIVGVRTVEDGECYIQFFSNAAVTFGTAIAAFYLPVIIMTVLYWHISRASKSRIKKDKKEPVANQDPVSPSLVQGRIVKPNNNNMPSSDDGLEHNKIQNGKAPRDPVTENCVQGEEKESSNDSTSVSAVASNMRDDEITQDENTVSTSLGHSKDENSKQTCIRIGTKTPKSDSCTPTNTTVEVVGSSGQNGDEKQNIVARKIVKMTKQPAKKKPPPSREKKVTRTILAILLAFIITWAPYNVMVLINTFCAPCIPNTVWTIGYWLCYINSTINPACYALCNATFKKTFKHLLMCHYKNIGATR

[12] = target: T3, Muscarinic acetylcholine receptor M1 (Rattus norvegicus); assay: Orthosteric antagonist activity at rat muscarinic M1 receptor expressed in CHO cells using [3HNMS] at 50 uM by dissociation kinetic studies; format: cell-based
[13] = target: T10, Muscarinic acetylcholine receptor M5 (Homo sapiens, UniProt P08912); assay: as §8; format: functional, cell-based
T10 sequence (P08912 whole entry): T7 sequence (whole entry)

[14] = target: T3, Muscarinic acetylcholine receptor M1 (Rattus norvegicus); assay: Partial agonist activity at rat muscarinic M1 receptor expressed in CHO cells calcium response relative to acetylcholine; format: functional, cell-based; outline: as §6
[15] = target: T10, Muscarinic acetylcholine receptor M5; assay: Partial agonist activity at human muscarinic M5 receptor expressed in CHO cells calcium response; format: functional, cell-based
[16] = target: T5, Muscarinic acetylcholine receptor M3; assay: Partial agonist activity at rat muscarinic M3 receptor expressed in CHO cells calcium response; format: functional, cell-based; outline: as §6
[17] = target: T11, Muscarinic acetylcholine receptor M2 (Homo sapiens, UniProt P08172); assay: as §9; format: functional, cell-based
T11 sequence (P08172 whole entry): T9 sequence (whole entry)

[18] = target: T11, Muscarinic acetylcholine receptor M2; assay: Partial agonist activity at human muscarinic M2 receptor expressed in CHO cells calcium response; format: functional, cell-based
[19] = target: T6, Muscarinic acetylcholine receptor M2; assay: Partial agonist activity at rat muscarinic M2 receptor expressed in CHO cells calcium response; format: functional, cell-based; outline: as §6
[20] = target: T2, Muscarinic acetylcholine receptor M1; assay: as §5; format: functional, cell-based; outline: as §6
[21] = target: T12, Muscarinic acetylcholine receptor M4 (Rattus norvegicus) (UniProt P08485); assay: as §1; format: functional, cell-based
T12 sequence (whole entry): T1 sequence (P08485 whole entry)

[22] = target: T13, Muscarinic acetylcholine receptor M5 (Rattus norvegicus) (UniProt P08911); assay: as §3; format: functional, cell-based
T13 sequence (whole entry): T4 sequence (P08911 whole entry)

[23] = target: Muscarinic acetylcholine receptor M3 (Rattus norvegicus) (UniProt P08483); assay: as §4; format: functional, cell-based
Muscarinic acetylcholine receptor M3 (Rattus norvegicus), sequence (P08483 whole entry, looked up): as the sequence (P08483 whole entry) above

[24] = target: T14, Muscarinic acetylcholine receptor M2 (Rattus norvegicus) (UniProt P10980); assay: as §7; format: functional, cell-based
T14 sequence (whole entry): T6 sequence (P10980 whole entry)

Cc1ccccc1CN1CCC(N2CC3CC(n4c(=O)[nH]c5ccccc54)CC3C2)CC1 (centres undefined)
IC50 [1]: > 10 µM
IC50 ([2]; read-out: IC50): 6.4 µM
Imax [3]: -1.07%
IC50 ([4]; read-out: IC50): > 10 µM
IC50 ([5]; read-out: IC50): > 10 µM
Activity [6]: inactive
IC50 ([7]; read-out: IC50): > 10000 nM

Cc1ccccc1CN1CCC(N2CCC(n3c(=O)[nH]c4ccccc43)C(F)C2)CC1 (centres undefined)
IC50 [1]: 5.2 µM
inhibition [8]: Active
IC50 ([2]; read-out: IC50): 4.9 µM
Imax [3]: 13.6%
Ki [9]: 1350 nM
IC50 ([4]; cho, read-out: IC50): > 10 µM
IC50 ([4]; read-out: pIC50 (converted)): > 10 µM
inhibition [10]: Active
IC50 ([5]; cho, read-out: IC50): > 10 µM
IC50 ([5]; read-out: pIC50 (converted)): > 10 µM
Activity [6]: inactive
inhibition [11]: Active
Activity [12]: Active
IC50 ([7]; cho, read-out: IC50): > 10000 nM
IC50 ([7]; read-out: pIC50 (converted)): > 10000 nM

Cc1ccccc1CN1CCC(N2CCC(n3c(=O)[nH]c4ccccc43)CC2)CC1
IC50 [13]: 4.9 µM
Imax [14]: 69.3%
IC50 ([4]; read-out: IC50): 3.97 µM
EC50 [15]: > 30 µM
EC50 [16]: > 30 µM
IC50 ([5]; read-out: IC50): 5.48 µM
IC50 [17]: 3.5 µM
EC50 [18]: > 30 µM
EC50 [19]: > 30 µM
IC50 ([7]; read-out: IC50): 1290 nM

CCOC(=O)N1CCC(N2CCC[C@@H](NC(=O)c3cccc(Br)c3)C2)CC1
Imax [14]: 37.4%
EC50 [20]: 2000 nM

CCOC(=O)N1CCC(N[C@H]2CCCN(C(=O)c3ccccc3)C2)CC1
inhibition [21]: Active
IC50 ([2]; read-out: IC50): 0.273 µM
IC50 ([2]; read-out: pIC50 (converted)): 0.479 µM
Imax [3]: 3%
inhibition [22]: Active
inhibition [23]: Active
inhibition [24]: Active

CCOC(=O)N1CCC(N2CCC[C@@H](NC(=O)c3ccc(C(F)(F)F)nc3)C2)CC1
IC50 [1]: > 10 µM
IC50 ([2]; read-out: pIC50 (converted)): 3.16 µM
Imax [3]: 2.7%
IC50 ([4]; read-out: IC50): > 10 µM
IC50 ([5]; read-out: IC50): > 10 µM
IC50 ([7]; read-out: pIC50 (converted)): 1070 nM

CCOC(=O)N1CCC(N2CCC[C@@H](NC(=O)c3cc(Br)cc(Br)c3)C2)CC1
IC50 ([2]; read-out: pIC50 (converted)): 3.39 µM
Imax [3]: 0.4%
